In publication PMC5777231 (Nature, 2017):
Each block holds one compound with its values, some of them ahead of it.

Legend:
S1PR1 = S1PR1 (Homo sapiens, UniProt P21453); assay: β-arrestin GPCR agonist screen, S1PR1; assay type: cell-based; details: 10 µM ligand
Summary of the method: (§1)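 Cell-based β-arrestin recruitment screen, run by a contract lab, at 10 µM ligand in agonist and antagonist modes across 168 GPCRs with known ligands plus 72 orphan GPCRs. Test compounds were bacterial N-acyl amides, taking the most abundant analog of each family from heterologous E. coli expression. Synthetic N-acyl amides were screened the same way.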

S1PR2 = S1PR2 (Homo sapiens, UniProt O95136); assay: β-arrestin GPCR agonist screen, S1PR2; assay type: cell-based; details: 10 µM ligand
Summary of the method: as §1

[1] = biological target: T1, sphingosine-1-phosphate receptor 4 (S1PR4) (Homo sapiens, UniProt O95977); assay: β-arrestin cell-based GPCR agonist assay; details: for activation of / interaction with S1PR4 (in words): GPCR screen
T1 sequence (O95977 1-384): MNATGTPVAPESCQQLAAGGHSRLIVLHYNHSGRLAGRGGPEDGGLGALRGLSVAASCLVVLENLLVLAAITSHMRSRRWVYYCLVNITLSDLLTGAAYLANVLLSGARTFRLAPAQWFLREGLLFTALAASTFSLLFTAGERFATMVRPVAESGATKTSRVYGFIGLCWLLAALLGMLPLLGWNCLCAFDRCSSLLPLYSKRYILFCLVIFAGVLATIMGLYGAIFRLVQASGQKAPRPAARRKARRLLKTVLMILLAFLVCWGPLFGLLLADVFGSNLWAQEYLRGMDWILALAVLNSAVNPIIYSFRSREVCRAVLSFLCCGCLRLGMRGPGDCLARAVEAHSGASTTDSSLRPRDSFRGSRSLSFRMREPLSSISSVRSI

S1PR3 = S1PR3 (Homo sapiens, UniProt Q99500); assay: β-arrestin GPCR agonist screen, S1PR3; assay type: cell-based; details: 10 µM ligand
Summary of the method: as §1

G2A (GPR132) = biological target: T2, G2A (GPR132) (Homo sapiens, UniProt Q9UNW8); assay: β-arrestin cell-based orphan GPCR agonist assay
T2 sequence (Q9UNW8 1-380): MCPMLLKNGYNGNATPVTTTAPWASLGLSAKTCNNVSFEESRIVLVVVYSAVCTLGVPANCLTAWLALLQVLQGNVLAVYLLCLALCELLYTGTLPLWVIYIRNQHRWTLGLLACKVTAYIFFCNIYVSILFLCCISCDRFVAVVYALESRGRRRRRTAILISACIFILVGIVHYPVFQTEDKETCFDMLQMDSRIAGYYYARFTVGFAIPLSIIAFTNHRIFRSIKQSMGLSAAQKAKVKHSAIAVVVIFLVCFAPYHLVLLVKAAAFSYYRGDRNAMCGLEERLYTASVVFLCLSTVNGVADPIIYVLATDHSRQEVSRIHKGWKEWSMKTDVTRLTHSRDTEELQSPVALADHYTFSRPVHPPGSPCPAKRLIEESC
Summary of the method: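 Orphan GPCR panel, DiscoveRx β-arrestin recruitment format, agonist mode. Test compound was screened at 10 µM in singlicate. Follow-up dose-response curves were run in duplicate per dose, and EC50 was derived from them.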

GLUTag cells = assay: GLP-1 release from GLUTag cells; assay type: cell-based, murine; details: equimolar concentrations, 2 hours
Summary of the method: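 Murine enteroendocrine GLUTag cells were grown in low-glucose GlutaMAX DMEM with 10% FBS and 1% Pen/Strep, then plated at 50,000 cells/well overnight. Cells were washed twice and preincubated 30 min in Krebs buffer with DPP4 inhibitor. Compounds from 10 mM DMSO stocks were added at 1 µM and 100 µM for 2 h, with DMSO as control. Clarified supernatant was assayed by active GLP-1 immunoassay. Two independent experiments gave 4–6 wells per condition, analysed by ANOVA.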

GPR119 = biological target: T3, GPR119 (Homo sapiens, UniProt Q8TDV5); assay: cAMP secondary assay in ACTOne HEK293 cells transfected with GPR119; assay type: cell-based; details: HEK293 cells stably transfected with GPR119 vs not transfected; GPR119 dependent
T3 sequence (Q8TDV5 1-335): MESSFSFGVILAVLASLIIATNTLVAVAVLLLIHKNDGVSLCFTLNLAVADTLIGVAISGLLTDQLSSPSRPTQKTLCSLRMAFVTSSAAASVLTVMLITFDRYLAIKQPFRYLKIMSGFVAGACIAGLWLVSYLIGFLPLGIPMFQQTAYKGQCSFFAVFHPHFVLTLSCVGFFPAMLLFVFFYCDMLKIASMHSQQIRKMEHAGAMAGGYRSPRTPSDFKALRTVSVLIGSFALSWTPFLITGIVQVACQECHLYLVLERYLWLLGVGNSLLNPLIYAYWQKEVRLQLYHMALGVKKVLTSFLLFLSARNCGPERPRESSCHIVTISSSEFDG
Summary of the method: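 Orthogonal cAMP read-out used live ACTOne HEK293 cells, which carry a cAMP-sensitive ion channel, read with a membrane potential dye kit. GPR119-transfected cells were compared with parental untransfected cells. Each was exposed to equimolar ligand concentrations, with the endogenous ligand and an ADORA2B agonist as parental-line cAMP control. Relative fluorescence intensity was taken against background. Points were in quadruplicate, SD shown, and EC50 was derived.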

[2] = mice, intravenous delivery; cited from earlier work

Sequence of S1PR3 (Q99500 whole entry): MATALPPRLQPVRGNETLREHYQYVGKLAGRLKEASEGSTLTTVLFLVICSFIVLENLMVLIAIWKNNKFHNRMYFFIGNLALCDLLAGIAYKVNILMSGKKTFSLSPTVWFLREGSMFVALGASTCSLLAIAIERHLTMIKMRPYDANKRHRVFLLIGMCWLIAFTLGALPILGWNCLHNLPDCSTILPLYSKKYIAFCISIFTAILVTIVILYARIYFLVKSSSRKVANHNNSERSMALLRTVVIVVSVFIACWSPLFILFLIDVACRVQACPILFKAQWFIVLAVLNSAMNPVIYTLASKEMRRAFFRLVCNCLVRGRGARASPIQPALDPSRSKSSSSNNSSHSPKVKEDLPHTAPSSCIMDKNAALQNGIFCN
Sequence of S1PR2 (O95136 whole entry): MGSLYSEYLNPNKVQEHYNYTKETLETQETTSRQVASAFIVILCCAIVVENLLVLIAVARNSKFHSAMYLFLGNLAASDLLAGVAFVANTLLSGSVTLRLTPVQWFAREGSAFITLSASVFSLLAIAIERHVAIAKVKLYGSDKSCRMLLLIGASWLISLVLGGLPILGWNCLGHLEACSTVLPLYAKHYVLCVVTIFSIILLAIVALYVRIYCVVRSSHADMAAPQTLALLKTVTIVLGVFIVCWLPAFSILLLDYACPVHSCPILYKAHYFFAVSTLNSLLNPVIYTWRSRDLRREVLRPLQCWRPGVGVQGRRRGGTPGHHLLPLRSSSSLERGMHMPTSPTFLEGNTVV
Sequence of S1PR1 (P21453 whole entry): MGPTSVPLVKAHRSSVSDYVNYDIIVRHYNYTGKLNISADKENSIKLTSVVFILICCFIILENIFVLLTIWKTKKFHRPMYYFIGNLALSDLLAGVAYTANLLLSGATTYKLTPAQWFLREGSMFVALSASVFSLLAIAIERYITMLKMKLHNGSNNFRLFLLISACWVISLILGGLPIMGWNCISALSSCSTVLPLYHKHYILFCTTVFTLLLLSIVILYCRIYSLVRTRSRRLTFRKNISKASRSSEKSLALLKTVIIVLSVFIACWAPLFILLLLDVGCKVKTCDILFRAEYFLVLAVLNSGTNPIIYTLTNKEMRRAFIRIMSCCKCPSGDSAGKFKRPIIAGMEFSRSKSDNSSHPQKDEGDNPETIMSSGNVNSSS

SMILES: CCCCCCCCCCCCCC(O)CC(=O)NCC(=O)O (stereo not shown) [N-3-hydroxypalmitoyl glycine]
activation of G2A (in words) (G2A (GPR132)): activate

SMILES: CCCCCCCC/C=C\CCCCCCCC(=O)OC(CO)CO [2-OG, 2-oleoyl glycerol]
GLP-1 secretion (GLUTag cells): to the same magnitude

SMILES: CCCCCCCCCCCCCCCC(=O)N[C@@H](C)C(=O)O [N-palmitoyl alanine]
activation of G2A (in words) (G2A (GPR132)): activate

Continued, in another order:

activation of S1PR1 (S1PR1): did not activate
activation of S1PR2 (S1PR2): did not activate
EC50 [1]: 32 µM
activation of / interaction with S1PR4 (in words) [1]: interact
activation of S1PR3 (S1PR3): did not activate
SMILES: CCCCCCCCCCCCCC(O)CC(=O)N[C@@H](CCCN)C(=O)O (stereo partly shown) [N-3-hydroxypalmitoyl ornithine]

activation of S1PR1 (S1PR1): activates
activation of S1PR2 (S1PR2): activates
activation of / interaction with S1PR4 (in words) [1]: activates
activation of S1PR3 (S1PR3): activates
SMILES: CCCCCCCCCCCCC/C=C/[C@@H](O)[C@@H](N)COP(=O)(O)O [S1P, sphingosine-1-phosphate]

cellular cAMP concentration (in words) (GPR119): increased
SMILES: CCCCCCCC/C=C\CCCCCCCC(=O)NCCO [OEA, oleoylethanolamide]
blood glucose in OGTT [2]: fails to lower blood glucose
GLP-1 secretion (GLUTag cells): to the same magnitude

activation of / interaction with S1PR4 (in words) [1]: interact
SMILES: CCCCCCCCCCCCCC(O)CC(=O)N[C@@H](CCCCN)C(=O)O (stereo partly shown) [N-3-hydroxypalmitoyl lysine]
